Results reported in ChEMBL document CHEMBL4689842, “EUbOPEN Chemogenomics Library wave 1” (2021).

Test system: HEK-293T
Assay: Multiplex assay against HEK293T;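 for Population Tubulin-Different-Phenotype (%): share of the cells with healthy nuclei that show this phenotype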
Format: toxicity, cell-based
Conditions: human
Procedure, shortened: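 Values for tubulin, mitochondrial-mass and membrane-permeability phenotypes are per cents of cells with healthy nuclei. These cells were identified by CellPathfinder machine-learning gating of live cells that had been stained at seeding with Hoechst33342, BioTracker Green Microtubule Cytoskeleton Dye, MitoTracker Red and Annexin V Alexa Fluor 680 and imaged on a CQ1 microscope at 37°C and 5% CO2 after compound addition. The gating first set Hoechst high-intensity objects apart from normal cells, then split normal cells into healthy, pyknosed or fragmented nuclei, and pyknosed cells into mitotic or apoptotic.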

[1] = 12 h, 1 µM, compound concentration 1 uM, replicate 1
[2] = 12 h, 1 µM, compound concentration 1 uM, replicate 2
[3] = 12 h, 10 µM, compound concentration 10 uM, replicate 1
[4] = 12 h, 10 µM, compound concentration 10 uM, replicate 2
[5] = 24 h, 1 µM, compound concentration 1 uM, replicate 1
[6] = 24 h, 1 µM, compound concentration 1 uM, replicate 2
[7] = 24 h, 10 µM, compound concentration 10 uM, replicate 1
[8] = 24 h, 10 µM, compound concentration 10 uM, replicate 2
[9] = 48 h, 1 µM, compound concentration 1 uM, replicate 1
[10] = 48 h, 1 µM, compound concentration 1 uM, replicate 2
[11] = 48 h, 10 µM, compound concentration 10 uM, replicate 1
[12] = 48 h, 10 µM, compound concentration 10 uM, replicate 2

C[C@]12CC[C@@H]3c4ccc(O)cc4CC[C@H]3[C@@H]1CC[C@@H]2O [ESTRADIOL]
Population Apoptotic (%) [1]: 40% | Population Fragmented Nuclei (%) [1]: 10% | Population Healthy Nuclei (%) [1]: 45% | Population Hoechst High Intensity Objects (%) [1]: 14% | Population Membrane Permeable-Phenotype (%) [1]: 1% | Population Mitochondria Different-Phenotype (%) [1]: 72% | Population Mitotic Cells (%) [1]: 59% | Population Normal (%) [1]: 85% | Population Pyknosed Nuclei (%) [1]: 44% | Population Tubulin-Different-Phenotype (%) [1]: 41% | Population Apoptotic (%) [2]: 4% | Population Fragmented Nuclei (%) [2]: 7% | Population Healthy Nuclei (%) [2]: 42% | Population Hoechst High Intensity Objects (%) [2]: 3% | Population Membrane Permeable-Phenotype (%) [2]: 3% | Population Mitochondria Different-Phenotype (%) [2]: 10% | Population Mitotic Cells (%) [2]: 95% | Population Normal (%) [2]: 96% | Population Pyknosed Nuclei (%) [2]: 50% | Population Tubulin-Different-Phenotype (%) [2]: 11% | Population Apoptotic (%) [3]: 42% | Population Fragmented Nuclei (%) [3]: 11% | Population Hoechst High Intensity Objects (%) [3]: 15% | Population Membrane Permeable-Phenotype (%) [3]: 0% | Population Mitochondria Different-Phenotype (%) [3]: 76% | Population Mitotic Cells (%) [3]: 57% | Population Normal (%) [3]: 84% | Population Pyknosed Nuclei (%) [3]: 52% | Population Tubulin-Different-Phenotype (%) [3]: 29% | Population Apoptotic (%) [4]: 10% | Population Fragmented Nuclei (%) [4]: 5% | Population Healthy Nuclei (%) [4]: 36% | Population Hoechst High Intensity Objects (%) [4]: 5% | Population Membrane Permeable-Phenotype (%) [4]: 1% | Population Mitochondria Different-Phenotype (%) [4]: 11% | Population Mitotic Cells (%) [4]: 89% | Population Normal (%) [4]: 94% | Population Pyknosed Nuclei (%) [4]: 58% | Population Tubulin-Different-Phenotype (%) [4]: 9% | Population Apoptotic (%) [5]: 37% | Population Fragmented Nuclei (%) [5]: 12% | Population Healthy Nuclei (%) [5]: 52% | Population Hoechst High Intensity Objects (%) [5]: 16% | Population Membrane Permeable-Phenotype (%) [5]: 1% | Population Mitochondria Different-Phenotype (%) [5]: 45% | Population Mitotic Cells (%) [5]: 62% | Population Normal (%) [5]: 83% | Population Pyknosed Nuclei (%) [5]: 34% | Population Tubulin-Different-Phenotype (%) [5]: 34% | Population Apoptotic (%) [6]: 6% | Population Fragmented Nuclei (%) [6]: 3% | Population Healthy Nuclei (%) [6]: 64% | Population Hoechst High Intensity Objects (%) [6]: 3% | Population Membrane Permeable-Phenotype (%) [6]: 10% | Population Mitochondria Different-Phenotype (%) [6]: 6% | Population Mitotic Cells (%) [6]: 93% | Population Normal (%) [6]: 96% | Population Pyknosed Nuclei (%) [6]: 31% | Population Tubulin-Different-Phenotype (%) [6]: 21% | Population Apoptotic (%) [7]: 39% | Population Fragmented Nuclei (%) [7]: 11% | Population Healthy Nuclei (%) [7]: 46% | Population Hoechst High Intensity Objects (%) [7]: 16% | Population Membrane Permeable-Phenotype (%) [7]: 1% | Population Mitochondria Different-Phenotype (%) [7]: 53% | Population Mitotic Cells (%) [7]: 60% | Population Normal (%) [7]: 83% | Population Pyknosed Nuclei (%) [7]: 41% | Population Tubulin-Different-Phenotype (%) [7]: 39% | Population Apoptotic (%) [8]: 7% | Population Fragmented Nuclei (%) [8]: 5% | Population Healthy Nuclei (%) [8]: 47% | Population Hoechst High Intensity Objects (%) [8]: 5% | Population Membrane Permeable-Phenotype (%) [8]: 8% | Population Mitochondria Different-Phenotype (%) [8]: 12% | Population Mitotic Cells (%) [8]: 92% | Population Normal (%) [8]: 94% | Population Pyknosed Nuclei (%) [8]: 47% | Population Tubulin-Different-Phenotype (%) [8]: 12% | Population Apoptotic (%) [9]: 42% | Population Fragmented Nuclei (%) [9]: 15% | Population Healthy Nuclei (%) [9]: 61% | Population Hoechst High Intensity Objects (%) [9]: 13% | Population Membrane Permeable-Phenotype (%) [9]: 3% | Population Mitochondria Different-Phenotype (%) [9]: 20% | Population Mitotic Cells (%) [9]: 57% | Population Normal (%) [9]: 86% | Population Pyknosed Nuclei (%) [9]: 23% | Population Tubulin-Different-Phenotype (%) [9]: 25% | Population Apoptotic (%) [10]: 3% | Population Fragmented Nuclei (%) [10]: 5% | Population Healthy Nuclei (%) [10]: 81% | Population Hoechst High Intensity Objects (%) [10]: 3% | Population Membrane Permeable-Phenotype (%) [10]: 8% | Population Mitochondria Different-Phenotype (%) [10]: 3% | Population Mitotic Cells (%) [10]: 96% | Population Normal (%) [10]: 96% | Population Pyknosed Nuclei (%) [10]: 13% | Population Tubulin-Different-Phenotype (%) [10]: 13% | Population Apoptotic (%) [11]: 29% | Population Fragmented Nuclei (%) [11]: 16% | Population Healthy Nuclei (%) [11]: 56% | Population Hoechst High Intensity Objects (%) [11]: 11% | Population Membrane Permeable-Phenotype (%) [11]: 1% | Population Mitochondria Different-Phenotype (%) [11]: 30% | Population Mitotic Cells (%) [11]: 70% | Population Normal (%) [11]: 88% | Population Tubulin-Different-Phenotype (%) [11]: 25% | Population Apoptotic (%) [12]: 11% | Population Fragmented Nuclei (%) [12]: 3% | Population Healthy Nuclei (%) [12]: 69% | Population Hoechst High Intensity Objects (%) [12]: 4% | Population Membrane Permeable-Phenotype (%) [12]: 3% | Population Mitochondria Different-Phenotype (%) [12]: 4% | Population Mitotic Cells (%) [12]: 88% | Population Normal (%) [12]: 95% | Population Pyknosed Nuclei (%) [12]: 26% | Population Tubulin-Different-Phenotype (%) [12]: 10%

CNC(=O)Nc1ccc2c(c1)[C@@]1(CC2)OC(=O)N(CC(=O)N(Cc2ccc(F)cc2)[C@@H](C)C(F)(F)F)C1=O [A-486]
Population Apoptotic (%) [1]: 25% | Population Fragmented Nuclei (%) [1]: 17% | Population Healthy Nuclei (%) [1]: 47% | Population Hoechst High Intensity Objects (%) [1]: 15% | Population Membrane Permeable-Phenotype (%) [1]: 17% | Population Mitochondria Different-Phenotype (%) [1]: 15% | Population Mitotic Cells (%) [1]: 74% | Population Normal (%) [1]: 84% | Population Pyknosed Nuclei (%) [1]: 35% | Population Tubulin-Different-Phenotype (%) [1]: 48% | Total Cell Count [1]: 632 | Population Apoptotic (%) [2]: 12% | Population Fragmented Nuclei (%) [2]: 4% | Population Healthy Nuclei (%) [2]: 82% | Population Hoechst High Intensity Objects (%) [2]: 2% | Population Membrane Permeable-Phenotype (%) [2]: 29% | Population Mitochondria Different-Phenotype (%) [2]: 21% | Population Mitotic Cells (%) [2]: 87% | Population Normal (%) [2]: 97% | Population Pyknosed Nuclei (%) [2]: 13% | Population Tubulin-Different-Phenotype (%) [2]: 88% | Total Cell Count [2]: 1325 | Population Apoptotic (%) [3]: 14% | Population Fragmented Nuclei (%) [3]: 20% | Population Healthy Nuclei (%) [3]: 57% | Population Hoechst High Intensity Objects (%) [3]: 17% | Population Membrane Permeable-Phenotype (%) [3]: 7% | Population Mitochondria Different-Phenotype (%) [3]: 6% | Population Mitotic Cells (%) [3]: 85% | Population Normal (%) [3]: 82% | Population Pyknosed Nuclei (%) [3]: 22% | Population Tubulin-Different-Phenotype (%) [3]: 4% | Total Cell Count [3]: 510 | Population Apoptotic (%) [4]: 5% | Population Fragmented Nuclei (%) [4]: 9% | Population Healthy Nuclei (%) [4]: 85% | Population Hoechst High Intensity Objects (%) [4]: 1% | Population Membrane Permeable-Phenotype (%) [4]: 2% | Population Mitochondria Different-Phenotype (%) [4]: 8% | Population Mitotic Cells (%) [4]: 95% | Population Normal (%) [4]: 98% | Population Pyknosed Nuclei (%) [4]: 4% | Population Tubulin-Different-Phenotype (%) [4]: 13% | Total Cell Count [4]: 1787 | Population Apoptotic (%) [5]: 24% | Population Fragmented Nuclei (%) [5]: 12% | Population Healthy Nuclei (%) [5]: 73% | Population Hoechst High Intensity Objects (%) [5]: 10% | Population Membrane Permeable-Phenotype (%) [5]: 25% | Population Mitochondria Different-Phenotype (%) [5]: 11% | Population Mitotic Cells (%) [5]: 75% | Population Normal (%) [5]: 89% | Population Pyknosed Nuclei (%) [5]: 14% | Population Tubulin-Different-Phenotype (%) [5]: 67% | Total Cell Count [5]: 669 | Population Apoptotic (%) [6]: 6% | Population Fragmented Nuclei (%) [6]: 14% | Population Healthy Nuclei (%) [6]: 79% | Population Hoechst High Intensity Objects (%) [6]: 3% | Population Membrane Permeable-Phenotype (%) [6]: 36% | Population Mitochondria Different-Phenotype (%) [6]: 10% | Population Mitotic Cells (%) [6]: 93% | Population Normal (%) [6]: 96% | Population Pyknosed Nuclei (%) [6]: 5% | Population Tubulin-Different-Phenotype (%) [6]: 89% | Total Cell Count [6]: 1891 | Population Apoptotic (%) [7]: 33% | Population Fragmented Nuclei (%) [7]: 15% | Population Healthy Nuclei (%) [7]: 75% | Population Hoechst High Intensity Objects (%) [7]: 9% | Population Membrane Permeable-Phenotype (%) [7]: 8% | Population Mitochondria Different-Phenotype (%) [7]: 4% | Population Mitotic Cells (%) [7]: 66% | Population Normal (%) [7]: 90% | Population Pyknosed Nuclei (%) [7]: 9% | Population Tubulin-Different-Phenotype (%) [7]: 10% | Total Cell Count [7]: 551 | Population Apoptotic (%) [8]: 7% | Population Fragmented Nuclei (%) [8]: 25% | Population Healthy Nuclei (%) [8]: 72% | Population Hoechst High Intensity Objects (%) [8]: 2% | Population Membrane Permeable-Phenotype (%) [8]: 7% | Population Mitochondria Different-Phenotype (%) [8]: 2% | Population Mitotic Cells (%) [8]: 92% | Population Normal (%) [8]: 97% | Population Pyknosed Nuclei (%) [8]: 1% | Population Tubulin-Different-Phenotype (%) [8]: 13% | Total Cell Count [8]: 3041
